From ChEMBL document CHEMBL2163234, “Design and characterization of optimized adenosine A₂A/A₁ receptor antagonists for the treatment of Parkinson's disease” (J Med Chem, 2012)
Activity calls are given as the source filed them. The calls are words filed in the database; no cut-off is given here.

Columns and labels:
[1] = system: Mus musculus; assay: Reversal of haloperidol-induced catalepsy in po dosed BALB/c mouse measured 1 hr post dose; format: functional; conditions: for minimal effective dose: read-out: MED
Summary of the method: (§1)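 Fasted male Balb/c mice receive haloperidol 1 mg/kg sc in 0.3% tartaric acid/saline, then drug po in 0.5% methylcellulose 30 min later (0.1–10.0 mg/kg, or 10 mg/kg as % reversal). At 1 h post-dose, forepaws are placed on a bar 3.5 cm high and time in cataleptic position is recorded (max 60 s). Blinded; n = 8–12; mean ± SEM; Dunnett test.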

[2] = molecular target: T1, Adenosine receptor A1 (Homo sapiens, UniProt P30542); assay: Antagonist activity at human Adenosine receptor A1 assessed as inhibition of cAMP production; format: functional
T1 sequence (P30542 whole entry): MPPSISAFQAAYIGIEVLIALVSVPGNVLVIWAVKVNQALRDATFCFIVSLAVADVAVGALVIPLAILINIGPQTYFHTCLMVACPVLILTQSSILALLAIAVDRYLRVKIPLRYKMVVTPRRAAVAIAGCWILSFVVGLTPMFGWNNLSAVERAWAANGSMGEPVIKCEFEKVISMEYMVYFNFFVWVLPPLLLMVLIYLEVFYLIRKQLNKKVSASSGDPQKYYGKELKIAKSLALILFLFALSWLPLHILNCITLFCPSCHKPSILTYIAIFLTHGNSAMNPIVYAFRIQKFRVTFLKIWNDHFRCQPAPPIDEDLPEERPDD

[3] = system: Mus musculus; assay: Reversal of haloperidol-induced catalepsy in BALB/c mouse assessed as time duration of anticataleptic activity mouse at 10 mg/kg, po; format: functional
Summary of the method: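 Duration study: fasted male Balb/c mice are dosed with haloperidol 1 mg/kg sc, then drug 10 mg/kg po in 0.5% methylcellulose. Bar-test catalepsy time (max 60 s) is measured repeatedly at 30 min and at 1, 2 and 4 h after dosing. n = 8 per group; mean ± SEM; Dunnett test.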

[4] = molecular target: Adenosine receptor A2a (Homo sapiens, UniProt P29274); assay: Antagonist activity at human Adenosine receptor A2a assessed as inhibition of cAMP production; format: functional
Sequence of Adenosine receptor A2a (P29274 whole entry): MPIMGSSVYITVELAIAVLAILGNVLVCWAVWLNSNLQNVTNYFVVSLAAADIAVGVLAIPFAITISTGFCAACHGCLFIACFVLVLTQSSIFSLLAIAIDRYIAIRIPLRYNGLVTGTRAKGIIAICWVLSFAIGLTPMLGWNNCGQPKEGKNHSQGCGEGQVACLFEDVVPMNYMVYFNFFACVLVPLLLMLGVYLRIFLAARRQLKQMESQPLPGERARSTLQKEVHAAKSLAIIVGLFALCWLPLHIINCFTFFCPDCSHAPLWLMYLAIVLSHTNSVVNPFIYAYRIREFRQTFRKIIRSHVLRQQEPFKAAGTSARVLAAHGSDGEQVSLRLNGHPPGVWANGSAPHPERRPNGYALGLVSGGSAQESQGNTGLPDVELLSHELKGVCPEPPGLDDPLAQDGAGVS

[5] = system: Mus musculus; assay: Reversal of haloperidol-induced catalepsy in BALB/c mouse at 10 mg/kg, po measured 1 hr post dose; format: functional; summary of the method: as §1
[6] = Clearance in BALB/c mouse at 2 mg/kg, iv and 10 mg/kg, po administered as single dose; format: ADME, organism-based; conditions: in vivo
Summary of the method: (§2)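 Fasted animals (male Sprague-Dawley rats, male Balb/c mice, male and female cynomolgus monkeys) received a single iv dose or oral 10 mg/kg in 0.5% methylcellulose. Blood came from 3–4 animals per time point by orbital sinus (rats) or cardiac puncture (mice), or serially by venipuncture (monkeys). Plasma was acetonitrile-precipitated and analysed by LC-MS/MS (LOQ 0.7–2 ng/mL), with noncompartmental analysis.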

[7] = Volume of distribution at steady state in BALB/c mouse at 2 mg/kg, iv administered as single dose; format: ADME, organism-based; design: dose 2 mg/kg, route intravenous; conditions: in vivo, read-out: Vdss; summary of the method: as §2
[8] = Volume of distribution at steady state in cynomolgus monkey at 1 mg/kg, iv administered as single dose; format: ADME, organism-based, Macaca fascicularis; design: dose 1 mg/kg, route intravenous; conditions: in vivo, read-out: Vdss; summary of the method: as §2
[9] = Volume of distribution at steady state in Sprague-Dawley rat at 2 mg/kg, iv administered as single dose; format: ADME, organism-based; design: dose 2 mg/kg, route intravenous; conditions: in vivo, read-out: Vdss; summary of the method: as §2
[10] = Clearance in cynomolgus monkey at 1 mg/kg, iv and 10 mg/kg, po administered as single dose; format: ADME, organism-based, Macaca fascicularis; conditions: in vivo; summary of the method: as §2
[11] = system: Rattus norvegicus; assay: Reversal of haloperidol-induced catalepsy in Sprague-Dawley rat at 10 mg/kg, po dosed 60 mins before haloperidol challenge and measured 1 to 4 hrs post dose; format: functional, organism-based; design: dose 10 mg/kg
[12] = Clearance in Sprague-Dawley rat at 2 mg/kg, iv and 10 mg/kg, po administered as single dose; format: ADME, organism-based; conditions: in vivo; summary of the method: as §2
[13] = Cmax in BALB/c mouse plasma at 10 mg/kg, po administered as single dose; format: ADME, organism-based; design: dose 10 mg/kg, route oral; summary of the method: as §2
[14] = Oral bioavailability in BALB/c mouse at 10 mg/kg administered as single dose; format: ADME, organism-based; conditions: in vivo; summary of the method: as §2
[15] = Oral bioavailability in Sprague-Dawley rat at 10 mg/kg administered as single dose; format: ADME, organism-based; conditions: in vivo; summary of the method: as §2
[16] = system: Rattus norvegicus; assay: Antiparkinsonian activity in Sprague-Dawley rat 6-OHDA lesion model assessed as increase in number of contralateral rotations dosed orally 6 weeks post OHDA-challenge; format: functional, organism-based
Summary of the method: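 Rats receive 6-OHDA 12 μg unilaterally into the medial forebrain bundle. Inclusion required ≥125 contralateral rotations in 1 h after apomorphine 0.05 mg/kg sc. Design is within-subject, with drug 0.1–10.0 mg/kg po in 20% HPβCD after 30 min acclimation. Contralateral 360° turns are counted by a tethered optical sensor for 60 min. Mean ± SEM, n = 16, Tukey test.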

[17] = Clearance in cynomolgus monkey at 2 mg/kg, iv and 10 mg/kg, po administered as single dose; format: ADME, organism-based, Macaca fascicularis; conditions: in vivo; summary of the method: as §2
[18] = Cmax in cynomolgus monkey plasma at 10 mg/kg, po administered as single dose; format: ADME, organism-based, Macaca fascicularis; design: dose 10 mg/kg, route oral; summary of the method: as §2
[19] = system: Rattus norvegicus; assay: Antiparkinsonian activity in Wistar rat assessed as reversal of reserpine-induced akinesia administered orally 18 hrs before reserpine challenge and measured 60 mins post dose by spontaneous locomotor activity assay; conditions: for minimal effective dose: po, read-out: MED
[20] = Volume of distribution at steady state in cynomolgus monkey at 2 mg/kg, iv administered as single dose; format: ADME, organism-based, Macaca fascicularis; design: dose 2 mg/kg, route intravenous; conditions: in vivo, read-out: Vdss; summary of the method: as §2
[21] = system: Rattus norvegicus; assay: Antiparkinsonian activity in Sprague-Dawley rat 6-OHDA lesion model assessed as potentiation of 10 mg/kg, po L-DOPA-induced increase in number of contralateral rotations dosed orally 6 weeks post OHDA-challenge; format: functional; conditions: 1008 h, read-out: MED
Summary of the method: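 Rats lesioned unilaterally in the medial forebrain bundle with 6-OHDA 12 μg were selected by apomorphine rotation (≥125 turns/h). Each rat serves as its own control, with randomized session days. Drug 0.1–10.0 mg/kg po (20% HPβCD) is given and followed 60 min later by L-DOPA 10 mg/kg po plus carbidopa, with rotations recorded over 120 min. Total contralateral turns reported; n = 16; Tukey test.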

[22] = Oral bioavailability in cynomolgus monkey at 10 mg/kg administered as single dose; format: ADME, organism-based, Macaca fascicularis; conditions: in vivo; summary of the method: as §2
[23] = Half life in BALB/c mouse at 10 mg/kg, po administered as single dose; format: ADME, organism-based; design: dose 10 mg/kg, route oral; conditions: in vivo; summary of the method: as §2
[24] = system: Rattus norvegicus; assay: Reversal of haloperidol-induced catalepsy in po dosed Sprague-Dawley rat dosed 60 mins before haloperidol challenge and measured 1 hr post dose; format: functional; conditions: for minimal effective dose: read-out: MED
[25] = Cmax in Sprague-Dawley rat brain at 2 mg/kg, iv and 10 mg/kg, po administered as single dose; format: ADME, organism-based
Summary of the method: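 Tissue distribution: fasted male Sprague-Dawley rats get 10 mg/kg po in 0.5% methylcellulose. Four rats per time point are euthanized, and brain is weighed, homogenized in methanol, evaporated and reconstituted. Blood and plasma are acetonitrile-treated. Drug levels are measured by LC-MS/MS.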

[26] = Terminal half life in cynomolgus monkey at 10 mg/kg, po administered as single dose; format: ADME, organism-based, Macaca fascicularis; design: dose 10 mg/kg, route oral; conditions: in vivo, read-out: beta t1/2 (converted); summary of the method: as §2
[27] = Terminal half life in Sprague-Dawley rat at 10 mg/kg, po administered as single dose; format: ADME, organism-based; design: dose 10 mg/kg, route oral; conditions: in vivo, read-out: beta t1/2 (converted); summary of the method: as §2
[28] = Cmax in Sprague-Dawley rat plasma at 10 mg/kg, po administered as single dose; format: ADME, organism-based; design: dose 10 mg/kg, route oral; summary of the method: as §2
[29] = system: Mus musculus; assay: Antiparkinsonian activity in CF-1 mouse assessed as reversal of reserpine-induced akinesia administered orally 18 hrs before reserpine challenge and measured 60 mins post dose by spontaneous locomotor activity assay; conditions: CF-1, po, read-out: MED
[30] = system: Rattus norvegicus; assay: Reversal of haloperidol-induced catalepsy in Sprague-Dawley rat assessed as time duration of anticataleptic activity at 1 mg/kg, po dosed 60 mins before haloperidol challenge and measured post dose

SMILES: Nc1nc(-c2ccccc2)c2c(n1)-c1cc(Cc3cccnc3)ccc1C2=O
- ED50 [1]: < 1 mg/kg
- Ki [2]: 2.4 nM
- Time [3]: 4 h
- Ki [4]: 0.3 nM

SMILES: Nc1nc(-c2ccccc2)c2c(n1)-c1cc(C(F)(F)c3cccnc3)ccc1C2=O
- Ki [2]: 29.3 nM
- Activity [5]: <50%
- Ki [4]: 1.6 nM

SMILES: N#Cc1cncc(Cc2ccc3c(c2)-c2nc(N)nc(-c4ccccc4)c2C3=O)c1
- Ki [2]: 5.2 nM
- Time [3]: 2 h
- Activity [5]: 100%
- Ki [4]: 1.4 nM

SMILES: Nc1nc(-c2ccccc2)c2c(n1)-c1cc(Cc3cnccc3Cl)ccc1C2=O
- Ki [2]: 0.5 nM
- Activity [5]: 100%
- Ki [4]: 0.1 nM

SMILES: Nc1nc(-c2ccccc2)c2c(n1)-c1cc(CN3CCCC3)ccc1C2=O
- clearance [6]: 440 mL/min/kg
- Vd [7]: 13 L/kg
- Vd [8]: 7 L/kg
- ED50 [1]: 0.2 mg/kg
- Vd [9]: 7 L/kg
- clearance [10]: 56 mL/min/kg
- Activity [11]: Active
- clearance [12]: 85 mL/min/kg

SMILES: CN1CCN(C(=O)c2ccc3c(c2)-c2nc(N)nc(-c4ccccc4)c2C3=O)CC1
- clearance [6]: 37 mL/min/kg
- Vd [7]: 11 L/kg
- ED50 [1]: 0.4 mg/kg
- minimal effective dose [1]: 1 mg/kg
- Cmax [13]: 1700 nM
- bioavailability [14]: 41%
- Vd [9]: 6 L/kg
- bioavailability [15]: 45%
- Activity [16]: Dose-dependent effect
- clearance [17]: 15 mL/min/kg
- Time [3]: 4 h
- Cmax [18]: 1460 nM
- Activity [19]: Dose-dependent effect
- minimal effective dose [19]: 1 mg/kg
- Vd [20]: 4 L/kg
- minimal effective dose [21]: 1 mg/kg
- bioavailability [22]: 47%
- half-life [23]: 3.8 h
- Activity [24]: Dose-dependent effect
- ED50 [24]: 0.6 mg/kg
- minimal effective dose [24]: 1 mg/kg
- Cmax [25]: 459 nM
- half-life [26]: 4.3 h
- clearance [12]: 52 mL/min/kg
- half-life [27]: 3.6 h
- Cmax [28]: 968 nM
- minimal effective dose [29]: 1 mg/kg

SMILES: CC1CC[C@@H](C)N1Cc1ccc2c(c1)-c1nc(N)nc(-c3ccccc3)c1C2=O (mixture of isomers)
- ED50 [1]: 3.2 mg/kg
- Ki [2]: 37.3 nM
- Ki [4]: 13.1 nM

SMILES: Nc1nc(-c2ccccc2)c2c(n1)-c1cc(C(=O)c3cccnc3)ccc1C2=O
- Ki [2]: 1.8 nM
- Activity [5]: <50%
- Ki [4]: 0.5 nM

SMILES: Nc1nc(-c2ccccc2)c2c(n1)-c1cc(CN3C4CCC3CC4)ccc1C2=O
- ED50 [1]: 1 mg/kg
- Ki [2]: 223 nM
- Ki [4]: 3.1 nM

SMILES: Nc1nc(-c2ccccc2)c2c(n1)-c1cc(OCCN3CCOCC3)ccc1C2=O
- clearance [6]: 97 mL/min/kg
- Vd [7]: 5 L/kg
- ED50 [1]: < 0.1 mg/kg
- minimal effective dose [1]: 0.1 mg/kg
- Cmax [13]: 1080 nM
- Time [30]: 4 h
- bioavailability [14]: 61%
- Vd [9]: 1 L/kg
- bioavailability [15]: 18%
- Activity [16]: Dose-dependent effect
- clearance [17]: 7 mL/min/kg
- Time [3]: 4 h
- Cmax [18]: 2770 nM
- Activity [19]: Dose-dependent effect
- minimal effective dose [19]: 1 mg/kg
- Vd [20]: 2 L/kg
- minimal effective dose [21]: 1 mg/kg
- bioavailability [22]: 55%
- half-life [23]: 1.1 h
- Activity [24]: Dose-dependent effect
- ED50 [24]: 0.3 mg/kg
- minimal effective dose [24]: 1 mg/kg
- Cmax [25]: 4160 nM
- half-life [26]: 5.5 h
- clearance [12]: 19 mL/min/kg
- half-life [27]: 1.2 h
- Cmax [28]: 1650 nM
- minimal effective dose [29]: 1 mg/kg

SMILES: Nc1nc(-c2ccccc2)c2c(n1)-c1cc(Cc3cncc(F)c3)ccc1C2=O
- Ki [2]: 6 nM
- Activity [5]: 100%
- Ki [4]: 1.3 nM

SMILES: Nc1nc(-c2ccccc2)c2c(n1)-c1cc(Cc3ccncc3F)ccc1C2=O
- Ki [2]: 2.5 nM
- Activity [5]: 100%
- Ki [4]: 0.7 nM
